aSyn 5UTR inh: MLPCN primary screen, SNCA 5' untranslated region. alpha-synuclein 5'UTR reporter, inhibitor activity. inhibition, % (tested at 7.5 µM). actives 0.82% (n = 300,000); in the data active = inhibition above about 60%;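 note: H4 neuroglioblastoma cells stably carrying SNCA 5'UTR luciferase fusion; 0% = DMSO wells and 100% = positive control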
SKKanGAS inh: inhibitors of SKKanGAS S. pyogenes growth in kanamycin (SK-promoter or general growth effect). BacTiter-Glo, 6 h. AID 1662. inhibition, % at 7.5 µM. actives 1.3% (n = 300,000);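 active = mean replicate score, as percent of positive control median, at least 50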;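 note: strain carries kanamycin resistance gene driven by streptokinase promoter and grows in 40 µg/ml kanamycin; loss of luminescence reflects streptokinase promoter inhibition or plain growth inhibition; 0% = median of DMSO wells and 100% = positive control at its reference dose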
Mdm2 MdmX PPI: disrupts the human Mdm2-MdmX interaction | O15151+Q00987 | SaOS-2 split-luciferase Mdm2/MdmX complementation, luminescence | inhibition, % at 8 µM | actives 3% (n = 330,000) | AID 485346;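 active = inhibition of at least 50% at 8 µM in the primary screen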
Target sequence (O15151 whole entry, looked up): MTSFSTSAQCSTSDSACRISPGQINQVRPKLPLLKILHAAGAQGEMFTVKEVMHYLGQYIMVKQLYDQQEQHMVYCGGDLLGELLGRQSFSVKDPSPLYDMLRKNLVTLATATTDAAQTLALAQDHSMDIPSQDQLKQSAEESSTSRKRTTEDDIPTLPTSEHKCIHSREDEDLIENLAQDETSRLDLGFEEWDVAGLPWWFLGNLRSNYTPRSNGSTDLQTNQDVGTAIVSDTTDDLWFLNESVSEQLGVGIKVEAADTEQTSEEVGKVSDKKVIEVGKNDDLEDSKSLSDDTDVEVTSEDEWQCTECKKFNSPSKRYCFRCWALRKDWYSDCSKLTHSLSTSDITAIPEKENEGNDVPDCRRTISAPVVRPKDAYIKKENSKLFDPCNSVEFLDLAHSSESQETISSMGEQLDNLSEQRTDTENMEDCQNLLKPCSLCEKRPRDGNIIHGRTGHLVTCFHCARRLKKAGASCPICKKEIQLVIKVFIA
Target sequence (Q00987 whole entry, looked up): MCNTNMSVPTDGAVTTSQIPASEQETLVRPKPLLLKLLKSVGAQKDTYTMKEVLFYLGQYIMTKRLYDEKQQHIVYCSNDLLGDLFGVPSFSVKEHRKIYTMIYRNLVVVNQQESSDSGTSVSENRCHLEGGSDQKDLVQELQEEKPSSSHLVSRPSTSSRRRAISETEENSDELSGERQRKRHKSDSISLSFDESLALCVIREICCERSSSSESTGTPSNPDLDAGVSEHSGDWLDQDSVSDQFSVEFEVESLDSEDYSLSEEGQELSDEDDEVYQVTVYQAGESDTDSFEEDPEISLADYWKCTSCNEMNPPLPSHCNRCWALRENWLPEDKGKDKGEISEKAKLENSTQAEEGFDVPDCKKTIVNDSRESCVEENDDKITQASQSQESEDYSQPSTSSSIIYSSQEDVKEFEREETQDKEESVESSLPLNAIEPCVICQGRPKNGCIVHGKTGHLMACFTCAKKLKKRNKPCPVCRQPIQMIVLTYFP
T cruzi repl: T. cruzi replication inhibition | T. cruzi beta-gal in NIH3T3, luminescence, 90 h | inhibition, % (test concentration not listed) | actives 1.4% (n = 300,000) | AID 1885;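 active = mean inhibition across valid replicates above about 55%, limit read from the data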;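 note: signal also drops with host cell toxicity which is not excluded here; 0% = plate median of DMSO wells and 100% = zero luminescence signal; higher percent means less beta-gal luminescence so fewer parasites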
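Incubation – ≥90 h infection period, 3 h prior cell attachment · System – NIH/3T3 fibroblasts plus reporter T. cruzi · Doses – compound pinned at 50 nL/well, DMSO · Read-out basis – percent inhibition of parasite-derived β-gal signal · Signal – luminescent β-galactosidase signal after 60 min lysis · Also added – 5000 T. cruzi trypomastigotes/well · Medium – Low-serum DMEM with 2% FBS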
CSC inhib: blocks cancer stem cells; inhibition, % at 7.5 µM; actives 1.1% (n = 300,000); cancer stem cell-like cells viability, luminescence; AID 2717; in the data active = inhibition above about 75%; tested in HMLE shEcad cells
Mdm2-MdmX conf: human Mdm2/MdmX binding inhibition, confirmed. shares compounds with Mdm2 MdmX PPI. luminescent assay. inhibition, % at 8 µM. actives 55% (n = 10,000). AID 489028; in the data active = inhibition above about 40%
FLuc counter: inhibits full-length luciferase, flagging false Mdm2/MdmX hits. actives 77% (n = 6,200). SaOS-2 full-length luciferase counterscreen, luminescence. inhibition, % at 8 µM. shares compounds with Mdm2 MdmX PPI. AID 504607;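 active = mean inhibition at 8 µM reaching about 37%, which flags the compound as non-specific, limit read from the data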;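 note: p53-null SaOS-2 cells with luciferase driven by a doxycycline-inducible promoter; compound on cells about two nights before reading with doxycycline added after day one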
An asterisk follows results filed as active. Most compounds without a hit are left out; they make up all but 5.4% or so of the library.

`CN(C(=O)COC(=O)CSc1ccc(C(N)=O)cc1[N+](=O)[O-])C1CCCCC1` gave aSyn 5UTR inh -4, SKKanGAS inh 18, Mdm2 MdmX PPI -2, T cruzi repl -4 and CSC inhib -8.
CCOC(=O)c1c(NC(=S)N2CCCCC2)sc2c1CCN(C(=O)OCC)C2 was read as aSyn 5UTR inh -22, SKKanGAS inh 10, Mdm2 MdmX PPI 72*, T cruzi repl 13, CSC inhib 93* and Mdm2-MdmX conf 15.
`COc1ccc(C(=O)C2CCCN(C(=O)c3noc4c3CCCC4)C2)c(C)c1` (stereo unspecified) gave aSyn 5UTR inh -3, SKKanGAS inh -2, Mdm2 MdmX PPI 9, T cruzi repl 8 and CSC inhib -5.
Screening CCN1CCN(Cc2ccc(NC(=O)c3cc(NC(=O)c4cc(C)on4)cc(OC)c3)cc2C(F)(F)F)CC1 returned aSyn 5UTR inh 20, SKKanGAS inh 1, Mdm2 MdmX PPI 91*, T cruzi repl 43, CSC inhib -1, Mdm2-MdmX conf 40 and FLuc counter 46*.
Cc1ccc(C)c(N2CCN(CCCNC(=O)Cn3cccc3C(=O)c3ccccc3)CC2)c1 was read as aSyn 5UTR inh 3, SKKanGAS inh -2, Mdm2 MdmX PPI 59*, T cruzi repl 34, CSC inhib -2 and Mdm2-MdmX conf 24.
`COc1ccc(-c2noc(CCC(=O)N3CCN(c4ccccc4Br)CC3)n2)cc1` gave Mdm2 MdmX PPI 3.
Screening O=C(NCC(=O)N(Cc1cccs1)C(C(=O)NC1CCCC1)c1ccco1)c1cccs1 (stereo unspecified) returned aSyn 5UTR inh 1, SKKanGAS inh 1, Mdm2 MdmX PPI 0 and T cruzi repl -13.
`CC1CN(C(=O)CCC(=O)NCc2ccccc2)c2ccccc2O1` (stereo unspecified) gave aSyn 5UTR inh 7, SKKanGAS inh 0, Mdm2 MdmX PPI -2, T cruzi repl 0 and CSC inhib 7.
`CC(=O)c1cccc(CN2CCC(C(=O)Nc3ccc(-c4cccc(C)c4)cc3)CC2)c1` gave aSyn 5UTR inh 0, SKKanGAS inh 0, Mdm2 MdmX PPI 52*, T cruzi repl 8, CSC inhib 45 and Mdm2-MdmX conf 18.
Screening Cc1ccc(-c2csc(=Nc3cccnc3)n2CCCn2ccnc2)cc1C returned aSyn 5UTR inh 34, SKKanGAS inh -4, Mdm2 MdmX PPI 71*, T cruzi repl 64*, CSC inhib -21, Mdm2-MdmX conf 75* and FLuc counter 24.
O=C(Nc1ccc(OC(F)F)cc1)Nc1cccc(C(F)(F)F)c1 was read as aSyn 5UTR inh -51, SKKanGAS inh 59*, Mdm2 MdmX PPI 76*, T cruzi repl 42, CSC inhib 71, Mdm2-MdmX conf 93* and FLuc counter 24.
For O=C(N1CCCC1)C12CCC3CC(CC(C3)C1)C2 the results were aSyn 5UTR inh -3, SKKanGAS inh 25, Mdm2 MdmX PPI 26, T cruzi repl 1 and CSC inhib 3.
Screening N#Cc1ccc(CSC2=NCCN2)cc1 returned aSyn 5UTR inh -50, SKKanGAS inh -1, Mdm2 MdmX PPI -6, T cruzi repl 21 and CSC inhib -12.
O=C(COC(=O)C1CC1)NCc1ccccc1 was read as Mdm2 MdmX PPI 15.
Screening O=C(NCc1ccon1)C1CCC(=O)N(CCc2cccc(F)c2)C1 (stereo unspecified) returned aSyn 5UTR inh 2, SKKanGAS inh 6, Mdm2 MdmX PPI -22 and T cruzi repl -6.
`Cn1c(/C=N/Nc2nc3ccccc3[nH]2)nc2ccccc21` gave aSyn 5UTR inh -188, SKKanGAS inh -25, Mdm2 MdmX PPI -132, T cruzi repl 51 and CSC inhib 33.
Screening O=CN/N=C/c1c(O)ccc2ccccc12 returned aSyn 5UTR inh 50, SKKanGAS inh 32, Mdm2 MdmX PPI 50*, T cruzi repl 29, CSC inhib 16 and Mdm2-MdmX conf 30.

Screening data as filed in PubChem BioAssay.
